From ChEMBL document CHEMBL1134373, “A potent, nonpeptidyl 1H-quinolone antagonist for the gonadotropin-releasing hormone receptor” (J Med Chem, 2001)

Assays:
[1] = target: T1, Gonadotropin-releasing hormone receptor (Rattus norvegicus, UniProt P30969); test: Functional antagonism at GnRH receptor in rat (PI turnover)
T1 sequence (P30969 whole entry): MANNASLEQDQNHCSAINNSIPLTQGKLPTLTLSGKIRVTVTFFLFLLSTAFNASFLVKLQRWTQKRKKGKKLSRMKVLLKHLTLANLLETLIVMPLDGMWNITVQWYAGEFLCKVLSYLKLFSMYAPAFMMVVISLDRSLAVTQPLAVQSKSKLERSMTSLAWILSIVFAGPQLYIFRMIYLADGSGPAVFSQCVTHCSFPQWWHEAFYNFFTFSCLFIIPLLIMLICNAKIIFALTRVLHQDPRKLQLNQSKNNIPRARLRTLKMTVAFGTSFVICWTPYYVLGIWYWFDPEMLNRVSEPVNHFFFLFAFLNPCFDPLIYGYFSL

[2] = target: T2, Gonadotropin-releasing hormone receptor (Homo sapiens, UniProt P30968); test: In vitro inhibition of binding to GnRH receptor in human
T2 sequence (P30968 whole entry): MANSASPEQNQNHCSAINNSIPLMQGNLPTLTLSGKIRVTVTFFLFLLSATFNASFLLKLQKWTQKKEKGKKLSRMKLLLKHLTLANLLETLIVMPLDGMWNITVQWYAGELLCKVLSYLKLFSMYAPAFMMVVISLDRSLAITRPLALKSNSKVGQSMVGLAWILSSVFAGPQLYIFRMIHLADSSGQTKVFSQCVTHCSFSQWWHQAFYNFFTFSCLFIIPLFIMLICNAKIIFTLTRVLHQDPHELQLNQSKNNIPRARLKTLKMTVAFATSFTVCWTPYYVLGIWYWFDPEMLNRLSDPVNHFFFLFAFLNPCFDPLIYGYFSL
Procedure, shortened: (§1)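 Crude membranes came from rat pituitary (rat) or from CHO-K1 cells stably expressing human GnRH receptor (human). Competition was run against [125I-Tyr5]buserelin (1000 Ci/mmol) in 50 mM Tris-HCl pH 7.5 with 2 mM MgCl2 and 0.1% BSA. IC50 is the concentration giving 50% inhibition of specific binding.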

[3] = Plasma clearance was determined fter intravenous administration of a dose of 3 mg/kg; type: ADME, organism-based; design: dose 3 mg/kg, route intravenous; settings: read-out: ClP
Procedure, shortened: (§2)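 Male rhesus monkeys received a single iv dose in ethanol/PEG400/saline (10/40/50, v/v/v) via the brachiocephalic vein. Femoral vein blood was drawn at 5, 15, 30 min and 1, 2, 4, 6, 8, 24 h. Plasma was extracted with ethyl acetate and assayed by LC/MS/MS against an internal standard (LOQ 2.0 ng/mL). AUC came from linear/log trapezoidal rule with extrapolation by Ct/λ; t1/2 = 0.693/λ; Clp = dose/AUC(0-∞).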

[4] = Plasma clearance was determined fter intravenous administration of a dose of 0.5 mg/kg; type: ADME, organism-based; design: dose 0.5 mg/kg, route intravenous; settings: read-out: ClP; procedure, shortened: as §2
[5] = Area under curve was determined after intravenous administration of a dose of 0.5 mg/kg; type: ADME, organism-based; design: dose 0.5 mg/kg, route intravenous; settings: in vivo; procedure, shortened: as §2
[6] = Area under curve was determined after intravenous administration of a dose of 3 mg/kg; type: ADME, organism-based; design: dose 3 mg/kg, route intravenous; settings: in vivo; procedure, shortened: as §2
[7] = target: T1, Gonadotropin-releasing hormone receptor; test: In vitro inhibition of binding to GnRH receptor in rat; procedure, shortened: as §1
[8] = Half life period was determined after intravenous administration of 3 mg/kg; type: ADME, organism-based; design: dose 3 mg/kg, route intravenous; settings: in vivo; procedure, shortened: as §2
[9] = target: T2, Gonadotropin-releasing hormone receptor; test: Functional antagonism at the human GnRH receptor (PI turnover)
Procedure, shortened: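 CHO cells stably expressing human GnRH receptor were labelled 48 h with 1 μCi [3H]inositol in inositol-free F12 with 10% dialyzed FBS. After washing with PBS containing 10 mM LiCl, cells were preincubated with graded compound for 2 h at 37 °C. 0.5 nM GnRH was then added for 60 min, followed by formic acid lysis. IC50 is inhibition of GnRH-stimulated PI hydrolysis.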

[10] = Half life period was determined after intravenous administration of 0.5 mg/kg; type: ADME, organism-based; design: dose 0.5 mg/kg, route intravenous; settings: in vivo; procedure, shortened: as §2

IC50 [1]: 81 nM
IC50 [2]: 0.44 nM
clearance [3]: 33 mL/min/kg
clearance [4]: 30 mL/min/kg
AUC [5]: 303 ng·h/mL
AUC [6]: 1320 ng·h/mL
IC50 [7]: 4 nM
half-life [8]: 5 h
IC50 [9]: 1 nM
half-life [10]: 9.5 h
SMILES: Cc1cc(-c2c(OCC[C@@H]3CCN3)c3cc(C(=O)Nc4ccncn4)c(Cl)cc3[nH]c2=O)cc(C)c1C
